Experimental findings from ChEMBL document CHEMBL1124035, “1-Amino-substituted 4-methyl-5H-pyrido[4,3-b]indoles (gamma-carbolines) as tricyclic analogues of ellipticines: a new class of antineoplastic agents” (1988) are described below.

For experiment [1], the system named is Calf thymus DNA. The experiment is described as follows: Apparent DNA affinity constant. The experiment is classed as nucleic-acid assay. The conditions noted are these: Bos taurus. In a few lines: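 Apparent DNA affinity constant was measured by competition with ethidium bromide. Buffer was 20 mM Na2HPO4/NaH2PO4, 0.1 M NaCl, 1 mM EDTA, pH 7.4, with calf thymus DNA at 10 μg/mL. Values are given in 10^6 M⁻¹.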

Experiment [2] concerns Mus musculus. The experiment is described as follows: Antitumor activity against P388 leukemia in mice at a dose of 20 mg/kg administered intraperitoneally for 5 days. The experiment is classed as functional. Conditions: route intraperitoneal. Put shortly:
(§1)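 CDF1 hybrid male or female mice, 10 per group, were inoculated ip with 10^6 viable P388 cells on day 0. Drugs in distilled water were given ip (0.1 mL/10 g body weight) daily D1-5. Vehicle, 5-fluorouracil and BD 84 were given the same way. T/C = median survival day of treated / controls × 100; T/C > 128% was significant; cures counted at D60.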

Experiment [3] relates to Mus musculus. The experiment is described as follows: Antitumor activity against P388 leukemia in mice at a dose of 10 mg/kg administered intraperitoneally for 5 days. The experiment is classed as functional. In a few lines:
as §1

Experiment [4] concerns Mus musculus. The experiment is described as follows: Antitumor activity against P388 leukemia in mice at a dose of 5 mg/kg administered intraperitoneally for 5 days. The experiment is classed as functional. Put shortly:
(§2)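 CDF1 hybrid male or female mice, 10 per group, were inoculated ip on day 0 with 10^6 viable P388 leukemia cells. Drug in distilled water was given ip (0.1 mL/10 g body weight) daily on days 1-5, with vehicle, 5-fluorouracil and BD 84 controls given the same way. T/C = median survival of treated/controls × 100; T/C > 128% counted as significant.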

Experiment [5] concerns Mus musculus. The experiment is described as follows: Antitumor activity against P388 leukemia in mice at a dose of 40 mg/kg administered intraperitoneally. The experiment is classed as functional, organism-based. Set-up: dose 40 mg/kg.
Experiment [6] relates to L1210. The experiment is described as follows: Ability to reduce the cell count to 50% in L1210 culture cells. Conditions: Mus musculus, read-out: ID50 (the source's name). The experiment is classed as functional. In a few lines: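 L1210 cells in exponential growth in RPMI 1640 with 2 mM glutamine, penicillin/streptomycin and 10% FCS, 37 °C, 5% CO2. Drugs dissolved in distilled water were added to cells at 0.8 × 10^5 cells/mL for 48 h, then cells were counted. ID50 is the concentration halving cell proliferation versus controls, from regression of dose-response data; mean of two independent experiments.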

The test system of experiment [7] is Mus musculus. The experiment is described as follows: Antitumor activity against P388 leukemia in mice at a dose of 80 mg/kg administered intraperitoneally for 5 days. The experiment is classed as functional, organism-based. Set-up: dose 80 mg/kg. Put shortly:
as §2

In experiment [8] the test system is Mus musculus. The experiment is described as follows: Antitumor activity against P388 leukemia in mice at a dose of 40 mg/kg administered intraperitoneally for 5 days. The experiment is classed as functional. The conditions noted are these: route intraperitoneal. In a few lines: as §2
In experiment [9] the test system is Mus musculus. The experiment is described as follows: Antitumor activity against P388 leukemia in intraperitoneally for 5 days. The experiment is classed as functional. Put shortly: as §1
Experiment [10] relates to Mus musculus. The experiment is described as follows: Antitumor activity against P388 leukemia in mice at a dose of 50 mg/kg administered intraperitoneally for 5 days; […]. The experiment is classed as functional. Conditions: route intraperitoneal. In a few lines:
as §2

Calls of active or inactive are those of the source. The calls are words filed in the database; no cut-off is given here.

As to `CCNCCCNc1[nH]cc(C)c2nc3ccc(OC)cc3c1-2`, the K aff in [1] amounted to 220000 M⁻¹. Further, the T/C in experiment [2] is 107%; in experiment [3] (route intraperitoneal) it was 119%; in experiment [4] (route intraperitoneal), 119%; in experiment [5], “Toxic”. In experiment [6], the IC50 amounted to 1.2 µM.

For the molecule `CCN(CC)CCCCNc1ncc(C)c2c1c1cc(OC)ccc1n2C`, in [1], the K aff was 460000 M⁻¹. Also, in experiment [6], the IC50 was 1.3 µM.

For the molecule `CCN(CC)CCCNc1ncc(C)c2c1c1cc(OC)ccc1n2C`, the K aff in [1] came to 250000 M⁻¹. Moreover, the T/C in [2] is 125%; in experiment [3] (route intraperitoneal) it was 115%; in [4] (route intraperitoneal), 107%; in [7], “Toxic”; in [8], 115%. For the same molecule, in [6], the IC50 was 0.1 µM.

In the case of `CCN(CC)CC(O)CNc1ncc(C)c2c1c1cc(O)ccc1n2C` (stereo not drawn), in experiment [1], the K aff is 230000 M⁻¹. For the same molecule, the T/C entry in experiment [3] was “Toxic”. The T/C entry in experiment [4] is “inactive”. The IC50 in experiment [6] was determined as 0.06 µM.

Regarding `CCN(CC)CCCNc1[nH]cc(C)c2nc3ccc(OC)cc3c1-2`, the K aff in experiment [1] was 220000 M⁻¹. For the same molecule, the T/C is 149% in experiment [2], 147% in experiment [9], “Toxic” in [7] and 176% in experiment [8]. Besides, the IC50 in experiment [6] was 0.3 µM.

For `Cc1cnc(NCCCN2CCCC2)c2c3cc(O)ccc3n(C)c12`, the K aff in experiment [1] is 370000 M⁻¹. In experiment [6], the IC50 turned out to be 0.05 µM.

For the molecule `CCN(CC)CCCNc1[nH]cc(C)c2nc3ccccc3c1-2.O=C(O)/C=C\C(=O)O.O=C(O)/C=C\C(=O)O`, the K aff in experiment [1] was determined as 150000 M⁻¹. Moreover, the figures for the T/C in experiment [3] (route intraperitoneal) and in [10] were 130% and 175%, respectively. Besides, the IC50 in experiment [6] came out at 0.22 µM.

For the molecule `COc1ccc2c(c1)c1c(NCC(C)CN(C)C)ncc(C)c1n2C` (stereo not drawn), the K aff in [1] stood at 150000 M⁻¹. In addition, the IC50 in experiment [6] turned out to be 1 µM.

As usually defined, the T/C is the ratio of treated to control.
